# Measurements as given in ChEMBL document CHEMBL1123265, “Synthesis and antihypertensive activity of 4-(cyclic amido)-2H-1-benzopyrans” (1986).
# Legend:
# Assay type in all cases: functional
# Rattus norvegicus [1] = assay: Maximum fall in blood pressure was evaluated at an oral dose of 0.3 mg/kg in (SHR) spontaneous hypertensive rats
# Outline: (§1)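 Conscious spontaneously hypertensive rats (Okamoto-derived, 14–24 weeks old; systolic pressure >180 mmHg counted as hypertensive), six or more per dose level. Given orally by dosing needle into the esophagus as solution or suspension in 1% w/v methylcellulose. Systolic pressure read by tail cuff, each reading the mean of at least six recordings, taken before dosing and at intervals up to 6 h; maximum fall recorded.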
# Rattus norvegicus [2] = assay: Maximum fall in blood pressure was evaluated at an oral dose of 1.0 mg/kg in (SHR) spontaneous hypertensive rats; outline: as §1
# Rattus norvegicus [3] = assay: Maximum fall in blood pressure was evaluated at an oral dose of 0.1 mg/kg in (SHR) spontaneous hypertensive rats; outline: as §1
# Rattus norvegicus [4] = assay: Maximum fall in blood pressure was evaluated at an oral dose of 10.0 mg/kg in (SHR) spontaneous hypertensive rats; outline: as §1
# Rattus norvegicus [5] = assay: Maximum fall in blood pressure was evaluated at an oral dose of 10 mg/kg in (SHR) spontaneous hypertensive rats; outline: as §1
# Rattus norvegicus [6] = assay: Maximum fall in blood pressure was evaluated at an oral dose of 3.0 mg/kg in (SHR) spontaneous hypertensive rats; outline: as §1
# Rattus norvegicus [7] = assay: Maximum fall in blood pressure was evaluated at an oral dose of 0.03 mg/kg in (SHR) spontaneous hypertensive rats; outline: as §1
SMILES,Max fall in blood pressure (Rattus norvegicus [1]),Max fall in blood pressure (Rattus norvegicus [2]),other results
CC1(C)C=C(N2CCCC2=O)c2cc(C#N)ccc2O1,47%,,
CC1(C)Oc2ccc(C#N)cc2C(N2CCSC2=O)[C@@H]1O (stereo partly specified),27%,30%,
CC1(C)Oc2ccc(C#N)cc2C(N2CCNCC2=O)[C@@H]1O (stereo partly specified),53%,,Max fall in blood pressure (Rattus norvegicus [3]): 28%
CC1(C)Oc2ccc(C#N)cc2C(N2CCCCCC2=O)[C@@H]1O (stereo partly specified),,10%,
CC1(C)Oc2ccc(C=O)cc2C(N2CCCC2=O)[C@@H]1O (stereo partly specified),,,Max fall in blood pressure (Rattus norvegicus [4]): 25%
CC1(C)Oc2c(cccc2[N+](=O)[O-])C(N2CCCC2=O)[C@@H]1O (stereo partly specified),,7%,
CC1(C)C=C(N2CCCCC2=O)c2cc(C#N)ccc2O1,25%,55%,
CC(=O)Nc1cc2c(cc1[N+](=O)[O-])C(N1CCCC1=O)[C@H](O)C(C)(C)O2 (stereo partly specified),62%,,Max fall in blood pressure (Rattus norvegicus [3]): 37%
CC1(C)Oc2ccc(C#N)cc2C(N2CC[N+](C)(C)CC2=O)[C@@H]1O.[I-] (stereo partly specified),,9%,
COC(=O)c1ccc2c(c1)C(N1CCCCC1=O)[C@H](O)C(C)(C)O2 (stereo partly specified),13%,42%,
CC1(C)Oc2ccc(C#N)cc2C(N2CCCC2)[C@@H]1O (stereo partly specified),21%,29%,Max fall in blood pressure (Rattus norvegicus [3]): 8%
CC1(C)Oc2ccc(C#N)cc2C(N2CCCC2=O)[C@@H]1OC=O (stereo partly specified),31%,36%,
CC1Oc2ccc([N+](=O)[O-])cc2C(N2CCCC2=O)[C@@H]1O (stereo partly specified),,,Max fall in blood pressure (Rattus norvegicus [4]): 34%
CC(=O)c1ccc2c(c1)C(N1CCCCC1=O)[C@H](O)C(C)(C)O2 (stereo partly specified),29%,66%,
CC1(C)Oc2ccc(C#N)cc2C(N2CCCCCCC2=O)[C@@H]1O (stereo partly specified),,,Max fall in blood pressure (Rattus norvegicus [4]): 11%
CC1(C)Oc2ccc(C#N)cc2C(N2CCSCC2=O)[C@@H]1O (stereo partly specified),,9%,Max fall in blood pressure (Rattus norvegicus [5]): 12%
CC1(C)CC(N2CCCC2=O)c2cc(C#N)ccc2O1 (stereo unspecified),,15%,Max fall in blood pressure (Rattus norvegicus [6]): 45%
CC1(C)Oc2ccc(C#N)cc2C(N2OCCC2=O)[C@@H]1O (stereo partly specified),,,Max fall in blood pressure (Rattus norvegicus [4]): 19%
CC1(C)Oc2ccc(Cl)cc2C(N2CCCC2=O)[C@@H]1O (stereo partly specified),,8%,Max fall in blood pressure (Rattus norvegicus [5]): 37%
CC1(C)Oc2ccc([N+](=O)[O-])cc2C(N2CCCC2=O)[C@@H]1O (stereo partly specified),27%,63%,
CC(=O)c1ccc2c(c1)C(N1CCCC1=O)[C@H](O)C(C)(C)O2 (stereo partly specified),33%,56%,
COC(=O)c1ccc2c(c1)C(N1CCCC1=O)[C@H](O)C(C)(C)O2 (stereo partly specified),11%,20%,Max fall in blood pressure (Rattus norvegicus [5]): 44%
CC1(C)Oc2cc([N+](=O)[O-])c(N)cc2C(N2CCCC2=O)[C@@H]1O (stereo partly specified),,25%,
CC1(C)Oc2ccc(C#N)cc2C(N2CCCCC2=O)[C@@H]1O (stereo partly specified),49%,59%,Max fall in blood pressure (Rattus norvegicus [7]): 27%; Max fall in blood pressure (Rattus norvegicus [3]): 46%
CC(=O)c1ccc2c(c1)C(N1CCCC1=O)=CC(C)(C)O2,,48%,

SMILES,Max fall in blood pressure (Rattus norvegicus [1]),Max fall in blood pressure (Rattus norvegicus [2]),other results
CC1(C)Oc2ccc(C#N)cc2C(N2CCCC2=O)[C@@H]1O (stereo partly specified),39%,47%,Max fall in blood pressure (Rattus norvegicus [3]): 13%
CC(=O)c1ccc2c(c1)C(N1CCN(C(=O)c3ccc(F)cc3)CC1=O)[C@H](O)C(C)(C)O2 (stereo partly specified),,,Max fall in blood pressure (Rattus norvegicus [4]): 16%
CC1(C)Oc2ccc(C#N)cc2C(N2CCN(Cc3ccccc3)CC2=O)[C@@H]1O (stereo partly specified),26%,35%,Max fall in blood pressure (Rattus norvegicus [3]): 10%
CC1(C)C=C(N2CCSC2=O)c2cc(C#N)ccc2O1,9%,27%,
CC(=O)Nc1cc2c(cc1[N+](=O)[O-])OC(C)(C)[C@@H](O)C2N1CCCC1=O (stereo partly specified),,3%,Max fall in blood pressure (Rattus norvegicus [6]): 14%
CN1CCCN(C2=CC(C)(C)Oc3ccc(C#N)cc32)C1=O,,29%,
CC1(C)C=C(N2CCCCCC2=O)c2cc(C#N)ccc2O1,,15%,Max fall in blood pressure (Rattus norvegicus [5]): 36%
CC1(C)Oc2ccc(C#N)cc2C(N2CCOCC2=O)[C@@H]1O (stereo partly specified),26%,27%,
CC1(C)C=C(N2CCCC2=O)c2cc([N+](=O)[O-])ccc2O1,,68%,
CC1(C)Oc2ccccc2C(N2CCCC2=O)[C@@H]1O (stereo partly specified),,,Max fall in blood pressure (Rattus norvegicus [5]): 9%
CC1(C)Oc2cc([N+](=O)[O-])ccc2C(N2CCCC2=O)[C@@H]1O (stereo partly specified),12%,56%,Max fall in blood pressure (Rattus norvegicus [5]): 68%
CC(=O)N1CCN(C2c3cc(C#N)ccc3OC(C)(C)[C@H]2O)C(=O)C1 (stereo partly specified),,17%,Max fall in blood pressure (Rattus norvegicus [6]): 23%
CC1(C)Oc2ccc(C#N)cc2C(N2CCN(C(=O)c3ccco3)CC2=O)[C@@H]1O (stereo partly specified),,15%,Max fall in blood pressure (Rattus norvegicus [6]): 43%
CC1(C)Oc2ccc(C#N)cc2C(N2CCN(C(=O)c3ccccc3)CC2=O)[C@@H]1O (stereo partly specified),,,Max fall in blood pressure (Rattus norvegicus [4]): 14%
CN1CCCN(C2c3cc(C#N)ccc3OC(C)(C)[C@H]2O)C1=O (stereo partly specified),,23%,
CCCCN1CCN(C2c3cc(C#N)ccc3OC(C)(C)[C@H]2O)C(=O)C1 (stereo partly specified),48%,61%,Max fall in blood pressure (Rattus norvegicus [3]): 18%
CC1(C)Oc2ccc(C#N)cc2C(N2CCOC2=O)[C@@H]1O (stereo partly specified),20%,29%,
CC1(C)C=C(N2CCCC2=O)c2cc(Cl)ccc2O1,,,Max fall in blood pressure (Rattus norvegicus [4]): 36%
CC(=O)O[C@H]1C(N2CCCC2=O)c2cc(C#N)ccc2OC1(C)C (stereo partly specified),,30%,Max fall in blood pressure (Rattus norvegicus [6]): 39%
CC1(C)Oc2ccc(C#N)cc2C(N2CCCC2=S)[C@@H]1O (stereo partly specified),39%,,Max fall in blood pressure (Rattus norvegicus [3]): 16%
O=C1CCCN1C1c2cc([N+](=O)[O-])ccc2OC[C@H]1O (stereo partly specified),,,Max fall in blood pressure (Rattus norvegicus [4]): 5%
CN1CCN(C2c3cc(C#N)ccc3OC(C)(C)[C@H]2O)C(=O)C1 (stereo partly specified),37%,,Max fall in blood pressure (Rattus norvegicus [3]): 20%
"CC1(C)Oc2ccc(C#N)cc2C(N2CCCC2=O)C1O (single isomer, unassigned) [CROMAKALIM]",47%,,Max fall in blood pressure (Rattus norvegicus [3]): 31%
"CC1(C)Oc2ccc(C#N)cc2[C@@H](N2CCCC2=O)[C@@H]1O (single isomer, unassigned) [LEVCROMAKALIM]",,23%,Max fall in blood pressure (Rattus norvegicus [4]): 46%
COC(=O)C1=C(C)NC(C)=C(C(=O)OC)C1c1ccccc1[N+](=O)[O-] [NIFEDIPINE],,13%,Max fall in blood pressure (Rattus norvegicus [4]): 36%; Max fall in blood pressure (Rattus norvegicus [6]): 27%
